The source made the active and inactive calls.

The nature of data set [1]: Aqueous solubility at 200 uM. The note with it: buffer. In kind it is physicochemical.
For data set [2], the system named is Yersinia pseudotuberculosis YPIII. As to the kind of experiment: Inhibition of T3S in Yersinia pseudotuberculosis YPIII expressing yopE-luxAB at 1.56 uM after 3 hrs by luciferase reporter gene assay. The method in brief:
(§1)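 Strain YPIII pIB102 (yopE-luxAB) grown overnight at room temperature in BHI with 5 mM EGTA and 20 mM MgCl2 (calcium depletion), adjusted to OD600 0.088–0.095. Compound added from DMSO at 1.56–200 µM final (eight concentrations). Shaken 1 h at room temperature, then 2 h at 37 °C. Decanal added and light emission read immediately. Triplicates, repeated at least three times.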
For orientation: Reporter assays use an easily measured gene product as a stand-in for the process of interest.

The test system is the same in data set [3]. As to the kind of experiment: Inhibition of T3S in Yersinia pseudotuberculosis YPIII expressing yopE-luxAB at 3.13 uM after 3 hrs by luciferase reporter gene assay. The method in brief: as §1
Data set [4] shares this test system. As to the kind of experiment: Inhibition of T3S in Yersinia pseudotuberculosis YPIII expressing yopE-luxAB at 6.25 uM after 3 hrs by luciferase reporter gene assay. The method in brief:
as §1

Data set [5] shares this test system. As to the kind of experiment: Inhibition of T3S in Yersinia pseudotuberculosis YPIII expressing yopE-luxAB at 12.5 uM after 3 hrs by luciferase reporter gene assay. An outline of the steps:
as §1

For data set [6] the test system is unchanged. Briefly: Inhibition of T3S in Yersinia pseudotuberculosis YPIII expressing yopE-luxAB at 25 uM after 3 hrs by luciferase reporter gene assay. The method in brief:
as §1

Data set [7] shares this test system. Briefly: Inhibition of T3S in Yersinia pseudotuberculosis YPIII expressing yopE-luxAB at 50 uM after 3 hrs by luciferase reporter gene assay. The method in brief:
as §1

Data set [8] has the same test system. As to the kind of experiment: Inhibition of T3S in Yersinia pseudotuberculosis YPIII expressing yopE-luxAB at 100 uM after 3 hrs by luciferase reporter gene assay. An outline of the steps: as §1
Data set [9] has as its target Tyrosine-protein phosphatase YopH (Yersinia pseudotuberculosis serotype I (strain IP32953)) (UniProt P08538). Briefly: Inhibition of YopH in Yersinia pseudotuberculosis YPIII expressing yopE-luxAB treated 3 hrs before substrate addition measured after 15 mins by microplate reader. An outline of the steps: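 Same calcium-depleted YPIII pIB102 cultures and compound exposure (1 h room temperature, then 2 h 37 °C). An aliquot of the bacterial suspension was mixed with 25 mM p-nitrophenyl phosphate, 40 mM MES pH 5.0, 1.6 mM DTT. Incubated 15 min at 37 °C, quenched with 1 M NaOH, absorbance read at 405 nm. Triplicates, repeated at least three times.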

Data set [10] relates to Yersinia pseudotuberculosis. Briefly: Antibacterial activity against Yersinia pseudotuberculosis expressing pIB102 at 50 uM after 23 hrs by broth dilution assay. Format: functional, organism-based. An outline of the steps: (§2)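 Wild-type pIB102 grown overnight in LB at room temperature, diluted to OD600 = 0.1 in LB with 2.5 mM CaCl2. Compound added from DMSO stock to final 50 and 100 µM. Incubated at 37 °C with absorbance at 595 nm read over 23 h.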
On the technique in general: Broth dilution looks for growth in wells or tubes with falling amounts of substance.

The subject of data set [11] is Escherichia coli. As to the kind of experiment: Antibacterial activity against Escherichia coli DH5[alpha] at 50 uM after 23 hrs by broth dilution assay. In kind it is functional, organism-based. An outline of the steps: (§3)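 Overnight LB culture of E. coli DH5α grown at 37 °C, diluted to OD600 0.1 in LB with 2.5 mM CaCl2; compound added from DMSO stock to final 50 or 100 µM. Incubated at 37 °C with absorbance at 595 nm followed over 23 h.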

Data set [12] has as its system Yersinia pseudotuberculosis. Briefly: Antibacterial activity against Yersinia pseudotuberculosis expressing pIB102 at 100 uM after 23 hrs by broth dilution assay. Format: functional, organism-based. An outline of the steps:
as §2

Data set [13] deals with Escherichia coli. Briefly: Antibacterial activity against Escherichia coli DH5[alpha] at 100 uM after 23 hrs by broth dilution assay. In kind it is functional, organism-based. An outline of the steps: as §3
In data set [14] the test system is Yersinia pseudotuberculosis YPIII. Briefly: Inhibition of T3S in Yersinia pseudotuberculosis YPIII expressing yopE-luxAB at 200 uM after 3 hrs by luciferase reporter gene assay. An outline of the steps: as §1
For data set [15], the system named is Yersinia pseudotuberculosis. Briefly: Antibacterial activity against Yersinia pseudotuberculosis expressing pIB102 infected in mouse J774 cells assessed as inhibition of bacteria-induced cell death at 50 uM after 14 hrs using calcein AM staining by fluorescence microscopy. In kind it is functional, organism-based. An outline of the steps: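 J774A macrophages (4 × 10^4 cells/well) grown 24 h in DMEM/10% FCS/gentamicin. Wild-type pIB102 grown in LB plus kanamycin overnight at room temperature, diluted 1/10 in DMEM, shaken 1 h at room temperature then 2 h at 37 °C. Added at OD600 = 0.002 with compound (25, 50, 100 µM final; DMSO <0.5%). Incubated 14 h, 37 °C, 5% CO2. CalceinAM 40 min, fluorescence 485/535 nm; uninfected cells = 100% viability.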

Data set [16] relates to Escherichia coli. Briefly: Antibacterial activity against Enterotoxigenic Escherichia coli infected in mouse J774 cells assessed as inhibition of bacteria-induced cell death at 25 to 100 uM after 14 hrs using calcein AM staining by fluorescence microscopy. Format: functional, organism-based. An outline of the steps:
(§4)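 J774A macrophages (4×10⁴/well, DMEM with 10% FCS, gentamicin 3 µg/mL, 24 h at 37 °C, 5% CO2) washed with PBS, then given fresh DMEM with compound plus bacteria (OD600 0.002), final 25, 50, 100 µM, DMSO below 0.5%. ETEC grown overnight in LB at 37 °C, diluted and grown 3 h. 14 h at 37 °C, 5% CO2; CalceinAM 40 min, fluorescence 485/535 nm, confirmed by microscopy; uninfected cells = 100% viability; gentamicin 5 µg/mL rescue control.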

A further data set relates to J774. Briefly: Cytotoxicity against mouse J774 cells at 25 to 100 uM after 14 hrs using calcein AM staining by fluorescence microscopy. Format: cell-based. The conditions noted are these: j774, 14 h. The method in brief: as §4

Sequence of Tyrosine-protein phosphatase YopH (Yersinia pseudotuberculosis serotype I (strain IP32953)) (P08538 whole entry): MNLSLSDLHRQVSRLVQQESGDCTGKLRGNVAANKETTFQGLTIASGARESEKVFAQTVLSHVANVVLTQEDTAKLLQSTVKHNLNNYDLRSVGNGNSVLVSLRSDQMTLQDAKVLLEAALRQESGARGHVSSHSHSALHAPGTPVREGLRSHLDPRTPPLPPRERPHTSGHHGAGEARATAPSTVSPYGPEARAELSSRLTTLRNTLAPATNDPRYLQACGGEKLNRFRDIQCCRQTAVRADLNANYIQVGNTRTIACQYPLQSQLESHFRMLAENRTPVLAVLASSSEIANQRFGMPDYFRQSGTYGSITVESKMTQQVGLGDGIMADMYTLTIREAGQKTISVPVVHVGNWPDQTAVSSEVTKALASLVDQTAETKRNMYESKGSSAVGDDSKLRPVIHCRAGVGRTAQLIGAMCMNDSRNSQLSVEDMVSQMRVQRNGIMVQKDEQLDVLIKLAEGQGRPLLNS

On to `O=C(N/N=C/c1cc(I)cc(I)c1O)c1cc(Cl)cc(Cl)c1`, for which the solubility entry in data set [1] is reported as “Insoluble”. Also, the inhibition (usually the drop in the measured response relative to a control, in per cent) worked out at 0% in data set [2]; 12% in data set [3]; 15% in data set [4]; 17% in data set [5]; 23% in data set [6]; 26% in [7]. Besides, in data set [8], the inhibition stood at 21%. The inhibition result in data set [9] is “inactive”. The result (in [10]; in the data set with Escherichia coli [11]; in [12]; with Escherichia coli [13]) was inactive.
On to `COc1ccc(Br)c(/C=N/NC(=O)c2snnc2C)c1O`, for which, in data set [1], the solubility entry is “Insoluble”. The inhibition in data set [2] is -5%; in data set [3], 14%; in data set [4] it was 19%; in data set [5], 21%; in data set [6] it was 34%; in data set [7] it was 60%. Also, the inhibition in data set [8] came to 71%. The outcome (in data set [10]; with Escherichia coli [11]; in [12]; in the data set with Escherichia coli [13]) was inactive.
For `CC(C)(C)c1cc(/C=N/NC(=O)c2cccc(C(F)(F)F)c2)c(O)c(C(C)(C)C)c1`, the inhibition in [3] is -10%; in data set [4], 3%; in [5], 7%; in [6] it was 6%; in data set [7], 9%; in data set [8], 11%. In [14], the inhibition came to 2%. In addition, the result (in [10]; in the data set with Escherichia coli [11]; in data set [12]; with Escherichia coli [13]) was inactive. The inhibition result (in data set [15]; in the data set on Escherichia coli [16]) was “inactive” in each case. The Activity entry in the data set on J774 was “Non-toxic”.
Take `O=C(CCc1ccc(F)cc1)N/N=C/c1cc(F)cc(Cl)c1O`: the inhibition was -6% in [2]; 2% in data set [3]; -1% in [4]; 10% in data set [5]; 15% in data set [6]; 63% in data set [7]. Besides, the inhibition amounted to 90% in data set [8] and 94% in data set [14]. Moreover, the outcome (in data set [10]; with Escherichia coli [11]; in data set [12]; with Escherichia coli [13]) was inactive. Moreover, the inhibition result (in data set [15]; with Escherichia coli [16]) was “inactive” each time. The Activity entry in the data set on J774 is “Non-toxic”.
`COc1cccc(C(=O)N/N=C/c2cccc(F)c2O)c1`: the inhibition in data set [2] was -2%; in [3] it was 7%; in data set [4], 9%; in [5], 11%; in data set [6], 17%; in data set [7], 45%. Moreover, the figures for the inhibition in data set [8] and in data set [14] were 58% and 74%, respectively. The outcome (in data set [10]; with Escherichia coli [11]; in data set [12]; in the data set on Escherichia coli [13]) was inactive. The inhibition entry in data set [15] was “Active”. The inhibition entry with Escherichia coli [16] is “inactive”. For the same compound, in the data set on J774, the Activity result is reported as “Non-toxic”.
On to `O=C(COc1ccc([N+](=O)[O-])cc1)N/N=C/c1cccc(F)c1O`, for which the inhibition in data set [3] was -5%; in [4], 6%; in [5] it was 4%; in [6], 25%; in [7] it was 84%; in data set [8], 95%. In data set [14], the inhibition was 97%. For the same compound, the inhibition entry in data set [9] and in data set [15] was “Active” each time. Besides, the result (in data set [10]; with Escherichia coli [11]; in [12]; in the data set on Escherichia coli [13]) was inactive. For the same compound, the inhibition result in the data set on Escherichia coli [16] was “inactive”. In addition, the Activity result with J774 is given as “Non-toxic”.
In the case of `O=C(N/N=C/c1cc(Br)ccc1O)c1ccncc1`, the inhibition is -8% in [2]; 14% in [3]; 13% in data set [4]; 24% in data set [5]; 43% in [6]; 87% in [7]. Further, the inhibition in data set [8] was determined as 95%; in data set [14] it was 98%. In addition, the outcome (in [10]; with Escherichia coli [11]; in data set [12]; in the data set on Escherichia coli [13]) was inactive. In data set [15], the inhibition result is “Active”. Moreover, in the data set with J774, the Activity entry is “Non-toxic”.
